Experimental data from ChEMBL document CHEMBL6071151, “Discovery of Inhibitors Targeting Protein-Protein Interaction between Bacterial RNA Polymerase and NusG as Novel Antimicrobials” (J Med Chem, 2024).
One block for each compound: values may come before it. Activity calls are given as the source filed them. No cut-off for these calls is given here.

Tests used:
[1] = tested on: Streptococcus pneumoniae; test: Antimicrobial activity against Streptococcus pneumoniae clinical isolate CUHK-X01 assessed as reduction in microbial growth measured after 20 hrs by CLSI based broth microdilution method; assay type: functional
[2] = tested on: Streptococcus agalactiae; test: Antimicrobial activity against Streptococcus agalactiae ATCC 12386 assessed as reduction in microbial growth measured after 20 hrs by CLSI based broth microdilution method; assay type: functional
[3] = tested on: Streptococcus pneumoniae; test: Antimicrobial activity against Streptococcus pneumoniae ATCC 49619 assessed as reduction in microbial growth measured after 20 hrs by CLSI based broth microdilution method; assay type: functional
[4] = tested on: Staphylococcus saprophyticus; test: Antimicrobial activity against Staphylococcus saprophyticus ATCC 15305 assessed as reduction in microbial growth measured after 20 hrs by CLSI based broth microdilution method; assay type: functional
[5] = tested on: Escherichia coli; test: Antimicrobial activity against Escherichia coli ATCC 25922 assessed as reduction in microbial growth measured after 20 hrs by CLSI based broth microdilution method; assay type: functional
How it was run: (§1)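 Broth microdilution per CLSI in cation-adjusted Mueller-Hinton broth. Two-fold serial dilutions from 256 to 0.25 μg/mL, inoculum about 5 × 10⁵ CFU/mL. Read after 20 h at 37 °C. MIC is the lowest concentration with no visible growth. Run in duplicate.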

[6] = tested on: Staphylococcus epidermidis; test: Antimicrobial activity against Staphylococcus epidermidis ATCC 12228 assessed as reduction in microbial growth measured after 20 hrs by CLSI based broth microdilution method; assay type: functional
[7] = tested on: Acinetobacter baumannii; test: Antimicrobial activity against Acinetobacter baumannii ATCC 19606 assessed as reduction in microbial growth measured after 20 hrs by CLSI based broth microdilution method; assay type: functional; how it was run: as §1
[8] = tested on: Streptococcus pneumoniae; test: Antimicrobial activity against Streptococcus pneumoniae TCH8431 (HM-145) assessed as reduction in microbial growth measured after 20 hrs by CLSI based broth microdilution method; assay type: functional
[9] = tested on: Streptococcus pyogenes; test: Antimicrobial activity against Streptococcus pyogenes ATCC 19615 assessed as reduction in microbial growth measured after 20 hrs by CLSI based broth microdilution method; assay type: functional
[10] = tested on: Streptococcus pneumoniae; test: Antimicrobial activity against Streptococcus pneumoniae clinical isolate CUHK-X03 assessed as reduction in microbial growth measured after 20 hrs by CLSI based broth microdilution method; assay type: functional
[11] = tested on: Staphylococcus aureus; test: Antimicrobial activity against Staphylococcus aureus ATCC 29213 assessed as reduction in microbial growth measured after 20 hrs by CLSI based broth microdilution method; assay type: functional; how it was run: as §1
[12] = tested on: Enterobacter cloacae; test: Antimicrobial activity against Enterobacter cloacae ATCC 13047 assessed as reduction in microbial growth measured after 20 hrs by CLSI based broth microdilution method; assay type: functional; how it was run: as §1
[13] = tested on: Streptococcus pneumoniae; test: Antimicrobial activity against Streptococcus pneumoniae clinical isolate CUHK-X04 assessed as reduction in microbial growth measured after 20 hrs by CLSI based broth microdilution method; assay type: functional
[14] = tested on: Enterococcus faecalis; test: Antimicrobial activity against Enterococcus faecalis ATCC 19433 assessed as reduction in microbial growth measured after 20 hrs by CLSI based broth microdilution method; assay type: functional; how it was run: as §1
[15] = tested on: Klebsiella pneumoniae; test: Antimicrobial activity against Klebsiella pneumoniae ATCC 700603 assessed as reduction in microbial growth measured after 20 hrs by CLSI based broth microdilution method; assay type: functional; how it was run: as §1
[16] = tested on: Streptococcus pneumoniae; test: Antimicrobial activity against Streptococcus pneumoniae NP112 (NR-19213) assessed as reduction in microbial growth measured after 20 hrs by CLSI based broth microdilution method; assay type: functional
[17] = tested on: Staphylococcus aureus; test: Antimicrobial activity against Staphylococcus aureus ATCC 25923 assessed as reduction in microbial growth measured after 20 hrs by CLSI based broth microdilution method; assay type: functional; how it was run: as §1
[18] = tested on: Streptococcus pneumoniae; test: Antimicrobial activity against Streptococcus pneumoniae clinical isolate CUHK-X02 assessed as reduction in microbial growth measured after 20 hrs by CLSI based broth microdilution method; assay type: functional
[19] = tested on: Pseudomonas aeruginosa; test: Antimicrobial activity against Pseudomonas aeruginosa ATCC 27853 assessed as reduction in microbial growth measured after 20 hrs by CLSI based broth microdilution method; assay type: functional; how it was run: as §1
[20] = Inhibition of Bacillus subtilis LgBiT-fused NusG/C-terminal SmBit fused […] CH protein-protein interaction using […] incubated for 20 mins by luminescence based analysis
How it was run: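 Split-nanoluciferase competition assay with His-tagged proteins expressed in E. coli BL21(DE3) and Ni-purified. C-SmBiT-β'CH (250 nM in PBS) was preincubated with compound for 10 min at 37 °C. N-LgBiT-NusG (250 nM in PBS) was then added and incubated 10 min at 37 °C. Nano-Glo substrate was added and luminescence read. IC50 determined. Triplicate with technical repeats.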

[21] = tested on: Bacillus subtilis; test: Antibacterial activity against Bacillus Subtilis assessed as bacterial transcription by measuring delocalization of GFP-tagged RpsB from cell poles towards midcell at 1 time MIC incubated for 30 mins by epifluorescence microscopy based analysis; assay type: functional, organism-based
How it was run: (§2)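 B. subtilis reporter strains expressing GFP fusions, grown overnight on selective LB agar at 37 °C, then overnight in LB with selective antibiotic and xylose, 37 °C, 180 rpm. Cells mounted on 1.2% agarose, imaged by epifluorescence with 100×/1.45 oil objective, FITC (525/50) filter.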

[22] = tested on: Bacillus subtilis; test: Antibacterial activity against Bacillus Subtilis assessed as bacterial transcription by measuring subcellular localization of MreB at 1 time MIC incubated for 30 mins by epifluorescence microscopy based analysis; assay type: functional, organism-based; how it was run: as §2
[23] = tested on: Bacillus subtilis; test: Antibacterial activity against Bacillus Subtilis assessed as bacterial transcription by measuring delocalization of GFP-tagged RpsB at 1 time MIC incubated for 30 mins by epifluorescence microscopy based analysis; assay type: functional, organism-based; how it was run: as §2

MIC [5]: 16 µg/mL | MIC [6]: 16 µg/mL | MIC [1]: 16 µg/mL | MIC [7]: 16 µg/mL | MIC [8]: 4 µg/mL | MIC [2]: 16 µg/mL | MIC [9]: 16 µg/mL | MIC [10]: 16 µg/mL | MIC [11]: 16 µg/mL | MIC [12]: 32 µg/mL | MIC [3]: 4 µg/mL | MIC [13]: 8 µg/mL | MIC [14]: 16 µg/mL | MIC [15]: > 256 µg/mL | MIC [16]: 16 µg/mL | MIC [4]: 8 µg/mL | MIC [17]: 8 µg/mL | MIC [18]: 8 µg/mL | MIC [19]: > 256 µg/mL
Compound: OC(CNCCNc1ccccc1C(F)(F)F)COc1ccc(C(F)(F)F)cc1 (centres undefined)

MIC [5]: > 256 µg/mL | MIC [7]: > 256 µg/mL | MIC [11]: 128 µg/mL | MIC [12]: 128 µg/mL | MIC [3]: 32 µg/mL | MIC [14]: 128 µg/mL | MIC [15]: > 256 µg/mL | MIC [17]: 128 µg/mL | MIC [19]: > 256 µg/mL
Compound: O=[N+]([O-])c1ccccc1NCCNCC(O)COc1ccc(C(F)(F)F)cc1 (centres undefined)

MIC [5]: > 256 µg/mL | MIC [7]: > 256 µg/mL | MIC [11]: > 256 µg/mL | MIC [12]: > 256 µg/mL | MIC [3]: > 256 µg/mL | MIC [14]: > 256 µg/mL | MIC [15]: > 256 µg/mL | MIC [17]: > 256 µg/mL | MIC [19]: > 256 µg/mL
Compound: OC(CNCCNc1cccc(C(F)(F)F)c1)COc1ccc(C(F)(F)F)cc1 (centres undefined)

MIC [5]: 16 µg/mL | MIC [7]: 128 µg/mL | MIC [11]: 128 µg/mL | MIC [12]: 128 µg/mL | MIC [3]: 64 µg/mL | MIC [14]: 128 µg/mL | MIC [15]: > 256 µg/mL | MIC [17]: 128 µg/mL | MIC [19]: > 256 µg/mL
Compound: N#Cc1ccccc1NCCNCC(O)COc1ccc(C(F)(F)F)cc1 (centres undefined)

MIC [5]: 64 µg/mL | MIC [7]: 64 µg/mL | MIC [11]: 32 µg/mL | MIC [12]: > 256 µg/mL | MIC [3]: 16 µg/mL | MIC [14]: 64 µg/mL | MIC [15]: > 256 µg/mL | MIC [17]: 64 µg/mL | MIC [19]: > 256 µg/mL
Compound: OC(CNCCNc1ccc(C(F)(F)F)cn1)COc1ccc(C(F)(F)F)cc1 (centres undefined)

MIC [5]: 64 µg/mL | MIC [7]: 64 µg/mL | MIC [11]: 64 µg/mL | MIC [12]: 128 µg/mL | MIC [3]: 32 µg/mL | MIC [14]: 64 µg/mL | MIC [15]: > 256 µg/mL | MIC [17]: 64 µg/mL | MIC [19]: > 256 µg/mL
Compound: OC(CNCCNc1ccccc1C(F)(F)F)COCc1ccc(C(F)(F)F)cc1 (centres undefined)

The remaining lines, values behind:

Compound: Cc1onc(-c2ccccc2)c1C(=O)N[C@@H]1C(=O)N2[C@@H]1SC(C)(C)[C@@H]2C(=O)O [OXACILLIN]
MIC [1]: ≤ 0.062 µg/mL | MIC [2]: 1 µg/mL | MIC [3]: 2 µg/mL | MIC [4]: 2 µg/mL

Compound: OC(CNCCSc1ccccc1C(F)(F)F)CSc1ccc(C(F)(F)F)cc1 (centres undefined)
MIC [5]: 32 µg/mL | MIC [6]: 4 µg/mL | MIC [1]: 8 µg/mL | MIC [7]: > 256 µg/mL | MIC [8]: 4 µg/mL | MIC [2]: 8 µg/mL | MIC [9]: 8 µg/mL | MIC [10]: 4 µg/mL | MIC [11]: 8 µg/mL | MIC [12]: > 256 µg/mL | MIC [3]: 4 µg/mL | MIC [13]: 8 µg/mL | MIC [14]: 8 µg/mL | MIC [15]: > 256 µg/mL | MIC [16]: 8 µg/mL | MIC [4]: 4 µg/mL | MIC [17]: 8 µg/mL | MIC [18]: 8 µg/mL | MIC [19]: > 256 µg/mL

Compound: H-EGRVATSLREHIKLHN-OH
IC50 [20]: 195 µM

Compound: CN(C)[C@@H]1C(O)=C(C(N)=O)C(=O)[C@@]2(O)C(O)=C3C(=O)c4c(O)cccc4[C@@](C)(O)[C@H]3C[C@@H]12
Activity [21]: Active

Compound: CO[C@H]1/C=C/O[C@@]2(C)Oc3c(C)c(O)c4c(O)c(c(/C=N/N5CCN(C)CC5)c(O)c4c3C2=O)NC(=O)/C(C)=C\C=C\[C@H](C)[C@H](O)[C@@H](C)[C@@H](O)[C@@H](C)[C@H](OC(C)=O)[C@@H]1C
Activity [22]: Active | Activity [23]: Active

Compound: OC(CNCCOc1ccccc1C(F)(F)F)COc1ccc(C(F)(F)F)cc1 (centres undefined)
MIC [5]: 16 µg/mL | MIC [6]: 8 µg/mL | MIC [1]: 16 µg/mL | MIC [7]: 16 µg/mL | MIC [8]: 8 µg/mL | MIC [2]: 8 µg/mL | MIC [9]: 8 µg/mL | MIC [10]: 8 µg/mL | MIC [11]: 16 µg/mL | MIC [12]: 32 µg/mL | MIC [3]: 8 µg/mL | MIC [13]: 8 µg/mL | MIC [14]: 16 µg/mL | MIC [15]: > 256 µg/mL | MIC [16]: 16 µg/mL | MIC [4]: 8 µg/mL | MIC [17]: 16 µg/mL | MIC [18]: 16 µg/mL | MIC [19]: > 256 µg/mL

Compound: CN[C@H](CC(C)C)C(=O)N[C@H]1C(=O)N[C@@H](CC(N)=O)C(=O)N[C@H]2C(=O)N[C@H]3C(=O)N[C@H](C(=O)N[C@H](C(=O)O)c4cc(O)cc(O)c4-c4cc3ccc4O)[C@H](O)c3ccc(c(Cl)c3)Oc3cc2cc(c3O[C@@H]2O[C@H](CO)[C@@H](O)[C@H](O)[C@H]2O[C@H]2C[C@](C)(N)[C@H](O)[C@H](C)O2)Oc2ccc(cc2Cl)[C@H]1O [VANCOMYCIN]
MIC [1]: 0.5 µg/mL | MIC [2]: 1 µg/mL | MIC [3]: 1 µg/mL | MIC [4]: 2 µg/mL

Compound: O=C(N[C@H](CO)[C@H](O)c1ccc([N+](=O)[O-])cc1)C(Cl)Cl
Activity [21]: Active

Compound: CNC(C)[C@@H]1CC[C@@H](N)[C@@H](O[C@H]2[C@H](O)[C@@H](O[C@H]3OC[C@](C)(O)[C@H](NC)[C@H]3O)[C@H](N)C[C@@H]2N)O1.CN[C@@H]1[C@@H](O)[C@@H](O[C@@H]2[C@@H](O)[C@H](O[C@H]3O[C@H](C(C)N)CC[C@H]3N)[C@@H](N)C[C@H]2N)OC[C@]1(C)O.CN[C@@H]1[C@@H](O)[C@@H](O[C@@H]2[C@@H](O)[C@H](O[C@H]3O[C@H](CN)CC[C@H]3N)[C@@H](N)C[C@H]2N)OC[C@]1(C)O (some centres undefined)
MIC [1]: 32 µg/mL | MIC [2]: 64 µg/mL | MIC [3]: 32 µg/mL | MIC [4]: ≤ 0.062 µg/mL
